High-throughput results (PubChem BioAssay)
TAAR1 antagonist – antagonists of human TAAR1 | CHO RD-HGA16 TAAR1, Fluo-8 calcium fluorescence, antagonist | inhibition, % at 3 µM | 360,000 compounds, 1.5% hits;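 active = inhibition above a per-plate cutoff, the mean inhibition of test compounds on that plate plus 3 SD, cut at about 49% in these data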;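 also: 0% = DMSO plus EC80 beta-PEA response and 100% = DMSO alone without agonist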
Target sequence (Q96RJ0 whole entry, looked up): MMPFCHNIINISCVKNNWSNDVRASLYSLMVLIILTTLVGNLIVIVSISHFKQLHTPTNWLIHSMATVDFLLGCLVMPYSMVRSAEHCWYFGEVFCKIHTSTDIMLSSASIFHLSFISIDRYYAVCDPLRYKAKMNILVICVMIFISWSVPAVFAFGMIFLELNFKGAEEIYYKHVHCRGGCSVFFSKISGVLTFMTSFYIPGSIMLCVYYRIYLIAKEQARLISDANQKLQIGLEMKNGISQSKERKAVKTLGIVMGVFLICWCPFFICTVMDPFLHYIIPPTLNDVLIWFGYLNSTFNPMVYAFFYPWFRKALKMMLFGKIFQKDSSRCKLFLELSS
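System: RD-HGA16 CHO cells with stable hTAAR1 and Gα16 | Probe or stimulus: EC80 β-phenethylamine stimulus | Dosing: 3 µM, single point | Times: Dye loading 75 min at 37 °C, then 30 min room temperature | Measured by: Fluo-8 calcium-sensitive fluorescence | Read-out basis: % inhibition of agonist calcium response | Replicates: n of 1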
TAAR1 agonist – agonists of human TAAR1; Q96RJ0; CHO RD-HGA16 TAAR1, Fluo-8 calcium fluorescence; vehicle wells 0%, saturating PEA agonist 100%; activation, % at 3 µM; 360,000 compounds, 0.99% hits; AID 624467;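 active = activation above the mean activation of all test compounds in the run plus 3 SD, cut at about 38% in these data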
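Assay system – CHO-derived RD-HGA16 cells with stable Gα16 and human TAAR1 · Compound dosing – one-point dosing at 3 µM (nominal) · Incubation – 17-24 h seeding, 75 min 37 °C dye, 30 min RT · Measured by – kinetic Fluo-8 calcium fluorescence · Control set – DMSO vehicle as 0%, PEA at EC100 as 100% · Repeats – single well for each compound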
V1aR counter – activates human V1a receptor in oxytocin agonist counter-screen. activation, % at 3 µM. CHO-V1R cells, Fluo-8 calcium fluorescence, agonist mode; 0% DMSO, 100% 3 nM vasopressin. 320,000 compounds, 0.25% hits. P37288;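 active = activation above the mean activation of all tested compounds plus 3 SD, per screening run, cut at about 20% in these data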;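 also: signal is peak over basal fluorescence ratio across a 100 second FLIPR read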
OXTR potentiator – potentiates the human oxytocin receptor response. AID 2445. 320,000 compounds, 0.061% hits. CHO-OTR cells, Fluo-8 calcium fluorescence, potentiator mode; 0% = oxytocin EC15, 100% = EC100. activation, % at 3 µM. P30559;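 active = activation above that plate's cutoff, the mean activation of tested compounds plus 3 SD, cut at about 6.6% in these data, passing the limit was not always enough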;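 also: 100% uses oxytocin at 75 nM as the full agonist control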
Target sequence (P30559 whole entry, looked up): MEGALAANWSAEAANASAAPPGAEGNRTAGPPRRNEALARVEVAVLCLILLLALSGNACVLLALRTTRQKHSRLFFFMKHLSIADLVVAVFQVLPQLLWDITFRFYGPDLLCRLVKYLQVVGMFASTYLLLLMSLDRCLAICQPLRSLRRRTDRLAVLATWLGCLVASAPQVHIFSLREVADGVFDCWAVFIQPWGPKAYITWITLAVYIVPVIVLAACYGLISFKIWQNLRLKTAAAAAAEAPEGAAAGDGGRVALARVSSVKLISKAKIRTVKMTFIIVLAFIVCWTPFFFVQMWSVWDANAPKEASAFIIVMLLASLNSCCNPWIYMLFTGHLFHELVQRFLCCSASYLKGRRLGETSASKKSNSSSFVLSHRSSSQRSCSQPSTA
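System: human OTR in CHO cells; Also added: sub-maximal oxytocin, roughly EC15; Timing: compound 6 min at room temperature before oxytocin, 100 s read; Technique: Fluo-8 intracellular calcium fluorescence, ex 470-495, em 515-575 nm; Controls: oxytocin EC15 low and EC100 high; Replication: singlicate.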
OXTR ag – agonists of human oxytocin receptor; 320,000 compounds, 0.32% hits; CHO-OTR cells, Fluo-8 calcium fluorescence; normalized: DMSO 0%, oxytocin 100%; activation, % at 3 µM; P30559; AID 2435;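 active = activation above the mean of all tested compounds plus 3 SD, cutoff set per screening run, cut at about 20% in these data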;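 also: peak over basal fluorescence ratio from a 100 s FLIPR kinetic read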
TAAR1 nonsel count – nonselective antagonism, TAAR1 counter-screen; shares compounds with TAAR1 antagonist; counterscreen cell line, calcium fluorescence, antagonist mode; inhibition, % at 3 µM; 2,400 compounds, 77% hits; AID 651780; in the data active = inhibition above about 22%;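 also: CHO-Ga16 host cells stimulated with ATP at an EC80 level; 0% = agonist EC80 plus vehicle and 100% = vehicle without agonist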
TAAR1 ant conf – confirmation of human TAAR1 antagonists; shares compounds with TAAR1 antagonist; TAAR1-expressing cells, fluorescence antagonist read-out; inhibition, % at 3 µM; 2,400 compounds, 40% hits; in the data active = inhibition above about 49%;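 also: CHO-Ga16 host cells challenged with agonist PEA near its EC80; 0% = agonist at EC80 plus vehicle and 100% = vehicle with no agonist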
Ga16 ag counter – counter-screen for TAAR1 antagonists: nonselective Ga16 agonists. AID 651953. Ga16-expressing cells, calcium fluorescence, agonist counterscreen. activation, % at 3 µM. shares compounds with TAAR1 antagonist. 2,400 compounds, 18% hits; in the data active = activation above about 12%;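 also: 0% = vehicle wells and 100% = saturating stimulus response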
TAAR1 ag count – activates human TAAR1 in antagonist counter-screen. hTAAR1 cell line, fluorescence activation, agonist mode. activation, % at 3 µM. 2,400 compounds, 2% hits. shares compounds with TAAR1 antagonist. AID 651955; in the data active = activation above about 37%;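 also: CHO cells stably expressing TAAR1 with calcium dye readout; 0% = DMSO vehicle and 100% = full agonist response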
Numbers without * were called inactive. Shown are actives, neighbours in structure and some others; about 2.3% of the full set was active somewhere.

For COc1cc(-c2nc(CN3CCN(C(=O)c4ccco4)CC3)c(C)o2)ccc1F the results were TAAR1 antagonist -26, TAAR1 agonist 1, V1aR counter 3, OXTR potentiator 0 and OXTR ag 0.
Screening O=C(Cc1ccc(F)cc1)Nc1ccc(S(=O)(=O)N2CCCC2)cc1 returned TAAR1 antagonist 6, TAAR1 agonist 10, V1aR counter 2, OXTR potentiator -1 and OXTR ag 3.
CCOC(=O)N1CCN(Cc2nc3ccc([N+](=O)[O-])cc3c(=O)n2-c2ccccc2F)CC1 was read as TAAR1 antagonist 71*, TAAR1 agonist 19, V1aR counter 1, OXTR potentiator 0, OXTR ag -1, TAAR1 nonsel count 11, TAAR1 ant conf 15, Ga16 ag counter 4 and TAAR1 ag count 9.
`COc1ccc(-c2ccc3c(c2)C2CC3CCN2Cc2ccc(OC(F)(F)F)cc2)cc1` (configuration not stated) gave TAAR1 antagonist -20 and TAAR1 agonist 2.
`Cc1nc2ccccc2c2oc(C(=O)NCC3COc4ccccc4O3)cc12` (configuration not stated) gave TAAR1 antagonist 54*, TAAR1 agonist 4, V1aR counter 8, OXTR potentiator -8, OXTR ag 7, TAAR1 nonsel count 35*, TAAR1 ant conf 42, Ga16 ag counter 9 and TAAR1 ag count 8.
CN(C)c1nc(Nc2ccc(Cl)cc2)nc(OCC#N)n1 was read as TAAR1 antagonist 58*, TAAR1 agonist 8, V1aR counter 3, OXTR potentiator -13, OXTR ag 1, TAAR1 nonsel count -2, TAAR1 ant conf 40, Ga16 ag counter 2 and TAAR1 ag count 17.
Screening O=C(Nc1cccc(NC(=O)c2cncc(Br)c2)c1)c1cncc(Br)c1 returned TAAR1 antagonist 67*, TAAR1 agonist 33, V1aR counter 3, OXTR potentiator -7, OXTR ag 1, TAAR1 nonsel count 29*, TAAR1 ant conf 52*, Ga16 ag counter 17* and TAAR1 ag count 15.
For O=[N+]([O-])c1ccc(S(=O)(=O)N2CCC3(CC2)OCCN3S(=O)(=O)c2cccs2)cc1 the results were TAAR1 antagonist -10, TAAR1 agonist 5, V1aR counter 0, OXTR potentiator -10 and OXTR ag 1.
COc1ccc(CCNC(=O)CNC(=O)c2nn(-c3ccc(OC)c(OC)c3)c(=O)c3ccccc23)cc1OC was read as TAAR1 antagonist 53*, TAAR1 agonist 17, V1aR counter 0, OXTR potentiator -4, OXTR ag -1, TAAR1 nonsel count 33*, TAAR1 ant conf 51*, Ga16 ag counter 12* and TAAR1 ag count 9.
COc1cc2oc3cc(C#Cc4ccc(N)cc4)ccc3c(=O)c2cc1OC was read as TAAR1 antagonist 52*, TAAR1 agonist 8, V1aR counter 0, OXTR potentiator 1, OXTR ag -1, TAAR1 nonsel count 29*, TAAR1 ant conf 35, Ga16 ag counter 3 and TAAR1 ag count 7.
CN(C)c1ccc(C(C(=O)NCC2CCCO2)N(Cc2ccccc2)C(=O)c2snc(C(N)=O)c2N)cc1 (configuration not stated) was read as TAAR1 antagonist 65*, TAAR1 agonist 22, V1aR counter 3, OXTR potentiator -20, OXTR ag 3, TAAR1 nonsel count 33*, TAAR1 ant conf 57*, Ga16 ag counter 13* and TAAR1 ag count 16.
Screening C[C@@H]1CN([C@H](C)CO)C(=O)CCCn2cc(nn2)CO[C@H]1CN(C)S(=O)(=O)c1ccc(Cl)cc1 returned TAAR1 antagonist 6 and TAAR1 agonist 1.
For O=C(CN1CCN(S(=O)(=O)c2ccc(F)c(F)c2)CC1)Nc1ccccc1C(=O)NC1CC1 the results were TAAR1 antagonist 49*, TAAR1 agonist 14, V1aR counter 2, OXTR potentiator -4, OXTR ag 2, TAAR1 nonsel count 22*, TAAR1 ant conf 35, Ga16 ag counter 5 and TAAR1 ag count 11.
COc1ccc(-c2csc3ncnc(N4CCN(c5ccccc5OC)CC4)c23)cc1 was read as TAAR1 antagonist 62*, TAAR1 agonist 1, V1aR counter 2, OXTR potentiator -8, OXTR ag -2, TAAR1 nonsel count 27*, TAAR1 ant conf 41, Ga16 ag counter 5 and TAAR1 ag count 10.
For COc1ccc2c(c1)C(SCC(=O)NCCc1ccc(Cl)cc1)CC(C)(C)O2 (configuration not stated) the results were TAAR1 antagonist 62*, TAAR1 agonist 6, V1aR counter 0, OXTR potentiator -6, OXTR ag -3, TAAR1 nonsel count 18, TAAR1 ant conf 43, Ga16 ag counter 6 and TAAR1 ag count 35.
`COc1ccc(NC(=O)CN(C)CC(=O)Nc2ccc3c(c2)CCC3)cc1` gave TAAR1 antagonist 11, TAAR1 agonist 14, V1aR counter 2, OXTR potentiator -8 and OXTR ag -2.
`COCCCNC(=O)C[C@@H]1C[C@@]2(C(=O)OC)CCCCC=C2N(CCc2ccc(OC)c(OC)c2)C1=O` gave TAAR1 antagonist -28 and TAAR1 agonist 5.
Screening COc1cc(CCN=Cc2cccc(OC)c2O)c([N+](=O)[O-])cc1OC returned TAAR1 antagonist -10 and TAAR1 agonist 8.
`Cn1cnc([N+](=O)[O-])c1Sc1nc(N)nc2c1ncn2C1OC(CO)C(O)C1O` (configuration not stated) gave TAAR1 antagonist 8 and TAAR1 agonist 1.
Screening CCOc1ccccc1NC(=O)CNC(=O)c1nn(-c2ccc(OC)c(OC)c2)c(=O)c2ccccc12 returned TAAR1 antagonist 60*, TAAR1 agonist 17, V1aR counter -1, OXTR potentiator -5, OXTR ag -2, TAAR1 nonsel count 30*, TAAR1 ant conf 41, Ga16 ag counter 7 and TAAR1 ag count 14.
Screening CCOC(=O)C1CCCN(c2c(C(=O)c3ccccc3)cnc3ccc(OC)cc23)C1 (configuration not stated) returned TAAR1 antagonist 86*, TAAR1 agonist 11, V1aR counter -1, OXTR potentiator -1, OXTR ag -2, TAAR1 nonsel count 2, TAAR1 ant conf 66*, Ga16 ag counter 5 and TAAR1 ag count 34.
